Results from paper PMC3327328 (Molecular Biology of the Cell, 2012).
Like-named read-outs stand apart in the source and are kept apart here. Square brackets hold non-standard residues; d marks the D form. Ends that are not written are not given here. Peptide text beside a SMILES is read from it. pT = C[C@@H](OP(=O)(O)O)[C@H](N)C(=O)O

Assays:
[1] = molecular target: X. laevis class B Survivin (xl wt, xSurvivin-B) (Xenopus laevis, UniProt Q8JGN5); assay: ITC binding of histone H3 peptides to Xenopus Survivin class B wild type; details: pH 8.2, 25°C, HEPES:citric acid:Ches, 10 mM β-mercaptoethanol, single-site model, n/b = no binding
Sequence of X. laevis class B Survivin (xl wt, xSurvivin-B) (Q8JGN5 whole entry): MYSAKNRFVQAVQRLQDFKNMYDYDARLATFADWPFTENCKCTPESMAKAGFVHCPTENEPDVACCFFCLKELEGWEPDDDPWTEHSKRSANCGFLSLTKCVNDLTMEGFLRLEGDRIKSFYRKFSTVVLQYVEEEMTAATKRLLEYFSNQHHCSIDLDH

human Survivin H80R = human Survivin H80R (Homo sapiens, UniProt O15392, H80R); assay: ITC binding of histone H3 peptides to human Survivin H80R; details: pH 6.8, 25°C, HEPES:citric acid:Ches, 10 mM β-mercaptoethanol, single-site model, n/b = no binding
Sequence of human Survivin H80R (O15392 whole entry H80R): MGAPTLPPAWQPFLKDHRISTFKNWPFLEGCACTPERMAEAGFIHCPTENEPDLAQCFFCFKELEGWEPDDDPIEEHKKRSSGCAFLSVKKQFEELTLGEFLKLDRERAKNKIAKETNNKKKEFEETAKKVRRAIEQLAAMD
Method in brief: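 Mutant human Survivin from bacteria, Ni2+-resin purified, octahistidine tag removed by thrombin, then Superdex200. ITC at pH 6.8 in citric acid–Ches–HEPES buffer, 25°C. 1.2 mM histone H3 tail peptide titrated into 0.1 mM protein over sixteen injections 180 s apart. Kd from a single-site fit with stoichiometry, ΔH and Ka variable, using a baseline offset for dilution heats.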

[2] = molecular target: human Survivin (hs wt, class A) (Homo sapiens, UniProt O15392); assay: ITC binding of histone H3 peptides to human Survivin wild type
Sequence of human Survivin (hs wt, class A) (O15392 whole entry): as the sequence (O15392 whole entry H80R) above, with R80H counted along it

human Survivin K62A [3] = molecular target: human Survivin K62A (Homo sapiens, UniProt O15392, K62A); assay: ITC binding of histone H3 peptides to human Survivin K62A
Sequence of human Survivin K62A (Homo sapiens, UniProt O15392, K62A) (O15392 whole entry K62A): as the sequence (O15392 whole entry H80R) above, with K62A, R80H counted along it
Method in brief: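 ITC at pH 7.8 with recombinant human Survivin K62A (bacterially expressed, His tag thrombin-cleaved, gel-filtered) binding H3T3ph(1-4) and unmodified H3(1-4) peptides. Syringe peptide 1.2 mM, cell protein 0.1 mM, sixteen injections 180 s apart. Kd from a single-binding-site model with stoichiometry, ΔH and Ka variable. Baseline offset corrects for heats of dilution.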

[4] = molecular target: human Survivin K62A (human) (UniProt O15392); assay: ITC
Sequence of human Survivin K62A (human) (O15392 whole entry K62A): as the sequence (O15392 whole entry H80R) above, with K62A, R80H counted along it

[5] = molecular target: human Survivin H80A (human) (UniProt O15392); assay: ITC
Sequence of human Survivin H80A (human) (O15392 whole entry H80A): as the sequence (O15392 whole entry H80R) above, with R80A counted along it

[6] = molecular target: human Survivin wild type (human) (UniProt O15392); assay: ITC
Sequence of human Survivin wild type (human) (O15392 whole entry): as the sequence (O15392 whole entry H80R) above, with R80H counted along it

human Survivin wild type [7] = molecular target: T1, human Survivin wild type (human, UniProt O15392 1-142); assay: ITC
T1 sequence (O15392 whole entry): as the sequence (O15392 whole entry H80R) above, with R80H counted along it

human Survivin wild type [8] = molecular target: T1, human Survivin wild type; assay: ITC; remark: listed apart in the source
[9] = molecular target: T2, Xenopus laevis class B Survivin R89H (X. laevis, UniProt Q8JGN5 1-160, R89H); assay: ITC
T2 sequence (Q8JGN5 whole entry R89H): as the sequence (Q8JGN5 whole entry) above, with R89H counted along it

human Survivin wild type [10] = molecular target: T1, human Survivin wild type; assay: ITC; remark: listed apart in the source
[11] = molecular target: T2, Xenopus laevis class B Survivin R89H; assay: ITC; remark: listed apart in the source
human Survivin wild type [12] = molecular target: T1, human Survivin wild type; assay: ITC; remark: listed apart in the source
human Survivin wild type [13] = molecular target: T1, human Survivin wild type; assay: ITC; remark: listed apart in the source
human Survivin wild type [14] = molecular target: T1, human Survivin wild type; assay: ITC; remark: listed apart in the source
human Survivin wild type [15] = molecular target: T1, human Survivin wild type; assay: ITC; remark: listed apart in the source
human Survivin K62A [16] = molecular target: human Survivin K62A (human, UniProt O15392 1-142, K62A); assay: crystal structure
Sequence of human Survivin K62A (human, UniProt O15392 1-142, K62A) (O15392 whole entry K62A): as the sequence (O15392 whole entry H80R) above, with K62A, R80H counted along it

## C[C@H](N)C(=O)N[C@@H](CCCNC(=N)N)C(=O)N[C@H](C(=O)N[C@@H](CCCCN)C(=O)N[C@@H](CCC(N)=O)C(=O)N[C@H](C(=O)N[C@@H](C)C(=O)N[C@@H](CCCNC(=N)N)C(=O)N[C@@H](CCCCN)C(=O)N[C@@H](CO)C(=O)N[C@H](C(=O)NCC(=O)O)[C@@H](C)O)[C@@H](C)O)[C@@H](C)O [H3T3(1-12)]
[1]
  Kd (dissociation constant): n/b
Human Survivin H80R
  Kd (dissociation constant): n/b

## C[C@H](N)C(=O)N[C@@H](CCCNC(=N)N)C(=O)N[C@H](C(=O)N[C@@H](CCCCN)C(=O)O)[C@@H](C)O [H3T3(1-4)] (H-ARTK-OH)
[2]
  Kd: 60.6 ± 4 µM
Human Survivin K62A [3]
  Kd: 31.3 ± 2 µM

## histone H3 N-terminal peptide ARTK, unmodified
[4]
  Kd: 31.3 µM
  dH: -4.61 kcal/mol
  stoichiometry N: 1.22
[5]
  Kd: 236 µM
  dH: -3.3 kcal/mol
  stoichiometry N: 0.99

## ARTK [histone H3 N-terminal peptide ARTK, unmodified]
[6]
  Kd: 60.6 µM
  dH: -3.16 kcal/mol
  stoichiometry N: 1.27

## AR[pT]K [histone H3 N-terminal peptide ARTphK, phosphorylated on T3]
[6]
  Kd: 61.7 µM
  dH: -2.12 kcal/mol
  stoichiometry N: 1.05

## AR[pT]KQTARKSTG [histone H3 N-terminal peptide ARTphKQTARKSTG, phosphorylated on T3]
Human Survivin wild type [7]
  dH: -6.85 ± 0.02 kcal/mol
  stoichiometry N: 1.01 ± 0.002
Human Survivin wild type [8]
  dH: -5.64 ± 0.02 kcal/mol
  stoichiometry N: 1.13 ± 0.001
[9]
  dH: -4.57 ± 0.04 kcal/mol
  stoichiometry N: 1.09 ± 0.004
Human Survivin wild type [10]
  dH: -0.67 ± 0.05 kcal/mol
  stoichiometry N: 1.35 ± 0.06
[11]
  dH: -0.87 ± 0.015 kcal/mol
  stoichiometry N: 1.04 ± 0.01
Human Survivin wild type [12]
  dH: -4.13 ± 0.22 kcal/mol
  stoichiometry N: 1.23 ± 0.02
Human Survivin wild type [13]
  dH: -4.88 ± 0.03 kcal/mol
  stoichiometry N: 1.03 ± 0.002
Human Survivin wild type [14]
  dH: -4.72 ± 0.06 kcal/mol
  stoichiometry N: 1.2 ± 0.01
Human Survivin wild type [15]
  dH: -4.65 ± 0.05 kcal/mol
  stoichiometry N: 1.12 ± 0.01

## ARTKQTARKSTG [histone H3 N-terminal peptide ARTKQTARKSTG, unmodified]
Human Survivin wild type [7]
  Kd: 21.4 ± 3.2 µM
  dH: -4.32 ± 0.23 kcal/mol
  stoichiometry N: 1.37 ± 0.04
Human Survivin wild type [8]
  Kd: 11.8 ± 1 µM
  dH: -2.49 ± 0.06 kcal/mol
  stoichiometry N: 1.26 ± 0.01
[9]
  Kd: 5.21 ± 0.39 µM
  dH: -2.69 ± 0.04 kcal/mol
  stoichiometry N: 1.15 ± 0.01
Human Survivin wild type [10]
  Kd: 21 ± 1.8 µM
  dH: -1.89 ± 0.04 kcal/mol
  stoichiometry N: 1.56 ± 0.02
[11]
  Kd: 12.9 ± 1.4 µM
  dH: -2.72 ± 0.06 kcal/mol
  stoichiometry N: 1.34 ± 0.02
Human Survivin wild type [12]
  Kd: 30.2 ± 1.2 µM
  dH: -3.43 ± 0.05 kcal/mol
  stoichiometry N: 1.32 ± 0.01
Human Survivin wild type [13]
  Kd: 9.67 ± 0.31 µM
  dH: -2.79 ± 0.02 kcal/mol
  stoichiometry N: 1.29 ± 0.01
Human Survivin wild type [14]
  Kd: 17.1 ± 0.8 µM
  dH: -3.32 ± 0.05 kcal/mol
  stoichiometry N: 1.33 ± 0.01
Human Survivin K62A [16]
  binding result: binds
Human Survivin wild type [15]
  Kd: 13.3 ± 0.7 µM
  dH: -3.21 ± 0.05 kcal/mol
  stoichiometry N: 1.36 ± 0.01
